Results: ChEMBL document CHEMBL3085721, “Nonhydrolyzable ATP analogues as selective inhibitors of human NPP1: a combined computational/experimental study” (J Med Chem, 2013)
Active and inactive are the calls of the source. The rule behind the calls is not given here.

The molecules below were run against T1, Ectonucleotide pyrophosphatase/phosphodiesterase family member 3 (Homo sapiens) (UniProt O14638) (assay: Inhibition of human NPP3 expressed in COS7 cells assessed as production of p-nitrophenol using pnp-TMP as the substrate preincubated at 100 uM for 3 mins before substrate addition measured after 15 mins […]). Settings: COS-7.
T1 sequence (whole entry): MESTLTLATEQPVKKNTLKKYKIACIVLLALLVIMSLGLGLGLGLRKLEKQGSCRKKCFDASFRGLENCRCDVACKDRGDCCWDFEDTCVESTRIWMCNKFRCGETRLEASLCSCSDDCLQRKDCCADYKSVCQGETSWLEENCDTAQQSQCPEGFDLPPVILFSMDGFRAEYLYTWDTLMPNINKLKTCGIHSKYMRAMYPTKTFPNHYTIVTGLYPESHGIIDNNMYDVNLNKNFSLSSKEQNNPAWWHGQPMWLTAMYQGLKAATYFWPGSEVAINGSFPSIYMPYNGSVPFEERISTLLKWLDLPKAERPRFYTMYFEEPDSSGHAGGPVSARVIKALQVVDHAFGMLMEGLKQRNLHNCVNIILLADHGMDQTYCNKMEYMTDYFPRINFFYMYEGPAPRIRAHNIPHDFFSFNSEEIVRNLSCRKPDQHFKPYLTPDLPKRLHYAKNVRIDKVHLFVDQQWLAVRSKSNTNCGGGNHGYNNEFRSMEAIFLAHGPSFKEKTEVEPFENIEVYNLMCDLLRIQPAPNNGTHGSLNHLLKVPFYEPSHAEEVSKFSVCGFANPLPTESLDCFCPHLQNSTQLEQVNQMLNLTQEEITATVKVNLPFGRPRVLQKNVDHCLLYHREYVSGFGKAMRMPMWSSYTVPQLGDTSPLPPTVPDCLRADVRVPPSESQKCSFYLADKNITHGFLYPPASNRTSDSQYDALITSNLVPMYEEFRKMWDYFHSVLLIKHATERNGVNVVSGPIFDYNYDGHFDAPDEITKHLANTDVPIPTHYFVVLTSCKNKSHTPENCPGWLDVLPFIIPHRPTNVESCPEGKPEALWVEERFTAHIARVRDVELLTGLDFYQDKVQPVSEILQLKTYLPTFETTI
Format: cell-based
How it was run: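 Crude extracts of COS-7 cells transiently transfected with human NPP1 or NPP3, preincubated 3 min at 37 °C in 1 mM CaCl2, 140 mM NaCl, 5 mM KCl, 50 mM Tris pH 8.5 with analogue at 100 μM. Reaction started with 100 μM pnp-TMP; p-nitrophenol at 410 nm after 15 min. Activity without analogue set as 100%. Mean ± SD of 3−6 experiments in triplicate.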

Row | inhibition [%] | Structure (SMILES)
1 | 50 | B[P@@](=O)(OC[C@H]1O[C@@H](n2cnc3c(N)nc(SC)nc32)[C@H](O)[C@@H]1O)OP(=O)(O)C(F)(F)P(=O)(O)O
2 | 50 | CSc1nc(N)c2ncn([C@@H]3O[C@H](COP(=O)(O)C(F)(F)P(=O)(O)O)[C@@H](O)[C@H]3O)c2n1

Each molecule was assayed against T2, Ectonucleotide pyrophosphatase/phosphodiesterase family member 1 (Homo sapiens) (UniProt P22413) (assay: Competitive inhibition of human NPP1 expressed in COS7 cells assessed as production of p-nitrophenol using pnp-TMP as the substrate preincubated at 25 to 100 uM for 3 mins before substrate addition measured after 15 mins by Dixon/Cornish Bowden method). Settings: COS-7.
T2 sequence (whole entry): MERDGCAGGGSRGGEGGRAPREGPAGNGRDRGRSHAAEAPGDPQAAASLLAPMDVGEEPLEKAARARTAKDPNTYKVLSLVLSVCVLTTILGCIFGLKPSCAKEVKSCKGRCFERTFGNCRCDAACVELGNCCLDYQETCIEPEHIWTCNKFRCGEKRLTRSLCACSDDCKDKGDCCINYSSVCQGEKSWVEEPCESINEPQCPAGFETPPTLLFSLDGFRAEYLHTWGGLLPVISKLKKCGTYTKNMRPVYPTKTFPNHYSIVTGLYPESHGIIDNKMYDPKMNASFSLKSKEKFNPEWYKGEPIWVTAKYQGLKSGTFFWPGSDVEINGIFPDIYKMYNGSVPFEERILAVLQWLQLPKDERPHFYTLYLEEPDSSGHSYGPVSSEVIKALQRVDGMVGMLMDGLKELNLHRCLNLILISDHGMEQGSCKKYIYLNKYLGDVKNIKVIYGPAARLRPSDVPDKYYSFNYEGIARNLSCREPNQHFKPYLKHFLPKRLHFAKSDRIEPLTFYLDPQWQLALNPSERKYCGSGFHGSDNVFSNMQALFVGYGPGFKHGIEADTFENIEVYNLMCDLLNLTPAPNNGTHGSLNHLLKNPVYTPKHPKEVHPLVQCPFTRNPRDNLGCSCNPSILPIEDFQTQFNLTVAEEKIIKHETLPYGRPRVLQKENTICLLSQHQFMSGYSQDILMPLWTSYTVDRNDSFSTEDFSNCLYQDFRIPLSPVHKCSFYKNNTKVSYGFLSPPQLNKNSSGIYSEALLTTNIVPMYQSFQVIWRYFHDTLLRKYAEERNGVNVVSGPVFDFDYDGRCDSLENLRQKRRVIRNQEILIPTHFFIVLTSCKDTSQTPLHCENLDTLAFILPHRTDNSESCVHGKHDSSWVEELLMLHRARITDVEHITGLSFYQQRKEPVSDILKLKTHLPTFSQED
Format: cell-based
How it was run: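 Crude protein extract from COS-7 cells transiently transfected with human NPP1 (sonicated, debris cleared at 300g), preincubated 3 min at 37 °C with inhibitor (0, 25, 50, 100 μM) in 1 mM CaCl2, 140 mM NaCl, 5 mM KCl, 50 mM Tris pH 8.5. pnp-TMP (25, 50, 100 μM) added; p-nitrophenol read at 410 nm after 15 min. Ki,app and inhibition type from Dixon and Cornish-Bowden plots, three independent experiments.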

Row | inhibition | Structure (SMILES)
3 | Active | CSc1nc(N)c2ncn([C@@H]3O[C@H](COP(=O)(O)C(F)(F)P(=O)(O)O)[C@@H](O)[C@H]3O)c2n1
4 | Active | B[P@@](=O)(OC[C@H]1O[C@@H](n2cnc3c(N)ncnc32)[C@H](O)[C@@H]1O)OP(=O)(O)CP(=O)(O)O
5 | Active | B[P@](=O)(OC[C@H]1O[C@@H](n2cnc3c(N)ncnc32)[C@H](O)[C@@H]1O)OP(=O)(O)CP(=O)(O)O
6 | Active | B[P@](=O)(OC[C@H]1O[C@@H](n2cnc3c(N)nc(SC)nc32)[C@H](O)[C@@H]1O)OP(=O)(O)CP(=O)(O)O
